Series [1] concerns DX3puroβ6 tumor (αvβ6-positive). Description: Biodistribution, DX3puroβ6 xenograft tumor. The format is in vivo, mouse. The following applies: ratio x:1; for DX3puroβ6/DX3puro tumor uptake ratio: paired DX3puroβ6–DX3puro mouse model. Put shortly:
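Female athymic nude mice received subcutaneous DX3puro and DX3puroβ6 cells (3 × 10^6 each) on opposite flanks. Radiotracer in phosphate-buffered saline was given at 1.1–2.0 MBq/animal by tail-vein injection under 2% isoflurane. Mice were killed under 4% isoflurane at 1, 2 and 4 h (n = 3/time point). Tissues were rinsed and γ-counted; values are decay-corrected %ID/g, and ratios are taken from these.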

The nature of series [2]: Mouse serum stability. The format is in vitro ADME. The following applies: mouse serum 0.5 mL + radiotracer 12.5 µL (0.74 MBq), 37°C, 60 min, ethanol precipitation of serum proteins, HPLC.
Series [3] relates to DX3puroβ6 (αvβ6 +) cells. Description: Cell binding and internalization, DX3puroβ6 cells. The format is cell-based. The following applies: in vitro, ratio x:1. Put shortly:
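Radiolabelled tracer was incubated with DX3puroβ6 (αvβ6+) and DX3puro (αvβ6−) cells for 60 min, n = 4 per cell line and condition. Bound and internalized activity are each expressed as a fraction of total radioactivity, with SD. Uptake and internalization ratios are DX3puroβ6 over DX3puro values.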

A short description of series [4]: Biodistribution, nontumor organs. Type of series: in vivo. The following applies: female, athymic nude, mouse, iv, total radioactivity.
The nature of series [5]: Stability in phosphate-buffered saline. Type of series: physicochemical. The note with it: formulated in phosphate-buffered saline.
The subject of series [6] is DX3puroβ6 tumor. Description: Radiotracer stability in DX3puroβ6 tumor. Type of series: in vivo, mouse. The note with it: tumor collected 1 h after injection, homogenized, ethanol precipitation, HPLC. Put shortly:
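Female athymic nude mice carried paired subcutaneous DX3puroβ6 and DX3puro xenografts (3 × 10^6 cells each, opposite flanks). After intravenous radiotracer, the DX3puroβ6 tumor was harvested at 1 h and homogenized. Proteins were removed by ethanol precipitation, and the supernatant was analysed by HPLC for intact radiotracer.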

The nature of series [7]: HPLC analysis of urine metabolites. The format is in vivo. The note with it: mouse urine, ethanol precipitation.
The subject of series [8] is BxPC-3 tumor (αvβ6-positive). Description: Biodistribution, BxPC-3 xenograft tumor. Type of series: in vivo. The following applies: BxPC-3 mouse model, ratio x:1.
The test system of series [9] is BxPC-3 tumor. Description: Radiotracer stability in BxPC-3 tumor. The format is in vivo, mouse. The following applies: tumor collected 1 h after injection, homogenized, ethanol precipitation, HPLC. In a few lines:
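BxPC-3 xenografts came from 3.5 × 10^6 cells injected subcutaneously in female athymic nude mice. Radiotracer was given intravenously. Tumor was excised 1 h later and homogenized. Proteins were precipitated with ethanol, and supernatant aliquots were analysed by HPLC for intact versus degraded radiotracer.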

Where [10] appears, read: paired mouse model, throughout (1, 2 and 4 h).
[11] abbreviates: gallbladder, stomach, intestine.

In general, tissue uptake refers to the percentage of the injected dose found per gram of tissue.

Consider `CC(C)C[C@H](NC(=O)[C@H](CC(=O)O)NC(=O)CNC(=O)[C@H](CCCNC(=N)N)NC(=O)[C@H](CC(C)C)NC(=O)[C@H](CC(N)=O)NC(=O)[C@@H]1CCCN1C(=O)[C@@H](NC(=O)[C@H](C)NC(=O)[C@H](CC(N)=O)NC(=O)c1ccc(F)cc1)C(C)C)C(=O)N[C@@H](CCC(N)=O)C(=O)N[C@H](C(=O)N[C@@H](CC(C)C)C(=O)N[C@@H](C)C(=O)N[C@@H](CCC(N)=O)C(=O)N[C@@H](CCCCN)C(=O)N[C@H](C(=O)N[C@@H](C)C(=O)N[C@@H](CCCNC(=N)N)C(=O)N[C@H](C(=O)NCCOCCOCCOCCOCCOCCOCCOCCOCCOCCOCCOCCOCCOCCOCCOCCOCCOCCOCCOCCOCCOCCOCCOCCOCCOCCOCCOCCOCCC(N)=O)[C@@H](C)O)C(C)C)C(C)C` [compound 4, ^18F-FBA-A20FMDV2-PEG28], for which, in [1] (setting [10]), the “DX3puroβ6 tumor–to–DX3puro tumor ratio” value is reported as “greater than 2.5” and the “DX3puroβ6 tumor–to–blood ratio” value is reported as “greater than 2”. Further, the “Radiotracer remaining intact in mouse serum” value in series [2] is reported as 76%. Further, in series [3], the “Internalization ratio for the DX3puroβ6–DX3puro cell pair” value stood at 9.4 and the “Uptake (binding) ratio for the DX3puroβ6–DX3puro cell pair” value is listed as 7.1. In series [4] (setting [11]), the tissue uptake at 1 h was under 15 %ID/g. Also, the “Stable in phosphate-buffered saline (time)” value in series [5] is listed as at least 4 h.
In the case of `CC(C)C[C@H](NC(=O)[C@H](CC(=O)O)NC(=O)CNC(=O)[C@H](CCCNC(=N)N)NC(=O)[C@H](CC(C)C)NC(=O)[C@H](CC(N)=O)NC(=O)[C@@H]1CCCN1C(=O)[C@@H](NC(=O)[C@H](C)NC(=O)[C@H](CC(N)=O)NC(=O)CCOCCOCCOCCOCCOCCOCCOCCOCCOCCOCCOCCOCCOCCOCCOCCOCCOCCOCCOCCOCCOCCOCCOCCOCCOCCOCCOCCOCCNC(=O)c1ccc(F)cc1)C(C)C)C(=O)N[C@@H](CCC(N)=O)C(=O)N[C@H](C(=O)N[C@@H](CC(C)C)C(=O)N[C@@H](C)C(=O)N[C@@H](CCC(N)=O)C(=O)N[C@@H](CCCCN)C(=O)N[C@H](C(=O)N[C@@H](C)C(=O)N[C@@H](CCCNC(=N)N)C(=O)N[C@H](C(=O)NCCOCCOCCOCCOCCOCCOCCOCCOCCOCCOCCOCCOCCOCCOCCOCCOCCOCCOCCOCCOCCOCCOCCOCCOCCOCCOCCOCCOCCC(N)=O)[C@@H](C)O)C(C)C)C(C)C` [compound 5, ^18F-FBA-PEG28-A20FMDV2-PEG28], the “Apparent metabolic breakdown of radioactivity extracted from DX3puroβ6 tumor” value in series [6] was “less than 20%”. Moreover, the “DX3puroβ6/DX3puro tumor uptake ratio” value in series [1] (1 h) came to 6.5. Also, the “DX3puroβ6/DX3puro tumor uptake ratio” value in series [1] (4 h) is given as 10.7. The “DX3puroβ6 tumor–to–blood ratio” value in series [1] (setting [10]) was “greater than 4.5”. Besides, the “Radiotracer remaining intact in mouse serum” value in [2] is on record as 80%. The “Minor new peak in urine HPLC (slightly longer retention time)” value in [7] turned out to be 18%. In addition, in series [3], the “Internalization ratio for the DX3puroβ6–DX3puro cell pair” value amounted to 41 and the “Uptake (binding) ratio for the DX3puroβ6–DX3puro cell pair” value came out at 20. Also, in series [8] (4 h), the “BxPC-3–to–blood ratio” value is listed as “greater than 20” and the “BxPC-3–to–liver ratio” value is reported as “greater than 20”. The “BxPC-3–to–pancreas ratio” value in series [8] was at least 9. In series [4] (setting [11]), the tissue uptake at 1 h is under 15 %ID/g. Also, in series [4] (pancreas), the tissue uptake at 1 h turned out to be 0.46 ± 0.07 %ID/g and the tissue uptake at 4 h came out at 0.25 ± 0.07 %ID/g. Also, the “Apparent breakdown of radioactivity extracted from BxPC-3 tumor” value in [9] is “less than 20%”. The “Stable in phosphate-buffered saline (time)” value in series [5] was at least 4 h.

Values taken from publication PMC4559355 (Journal of nuclear medicine : official publication, Society …, 2015).
